Laboratory results: paper PMC12671527 (Research in Pharmaceutical Sciences, 2025)
Converted amounts (≈) assume the structure as drawn.

Experiments:
Format in all cases: cell-based
[1] = tested on: Acinetobacter baumannii ATCC 1799; test: Synergistic studies, broth microdilution checkerboard; settings: levofloxacin combined with UP5, checkerboard, first no-growth well, triplicate
Outline: (§1)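 Checkerboard broth microdilution in Mueller-Hinton broth. Each well held graded concentrations of the peptide and levofloxacin in crossed combination, plus inoculum at 10^6 CFU/mL before mixing. Plates ran 18 h at 37 °C with growth read at OD 570 nm. Combination MICs were determined in triplicate. FIC = sum of combined/alone MIC ratios, with 100 µM used as the denominator when the solo MIC exceeded 100 µM.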

[2] = tested on: Acinetobacter baumannii ATCC 1799; test: MIC and MBC, broth microdilution; settings: ATCC1799, 18 h
Outline: (§2)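 Broth microdilution per CLSI. Isolates were revived from glycerol stocks, grown overnight in Mueller-Hinton broth and diluted to 10^6 CFU/mL, then mixed with equal volumes of serially diluted test compound, six wells per concentration. Plates ran 18 h at 37 °C with growth read at OD 570 nm; MIC was the lowest inhibiting concentration. MBC: clear wells streaked on agar for 24 h, 99.9% kill. Triplicate experiments. SI = MDCK IC50/MIC.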

[3] = tested on: Pseudomonas aeruginosa ATCC 3197; test: MIC and MBC, broth microdilution; settings: ATCC3197, 18 h
Outline: as §2

[4] = tested on: Enterococcus faecium ATCC 2316; test: MIC and MBC, broth microdilution; settings: ATCC2316, 18 h
Outline: as §2

[5] = tested on: Staphylococcus aureus ATCC BAA-44; test: Synergistic studies, broth microdilution checkerboard; settings: levofloxacin combined with UP5, checkerboard, first no-growth well, triplicate
Outline: as §1

[6] = tested on: Klebsiella pneumoniae ATCC 2814; test: MIC and MBC, broth microdilution; settings: ATCC2814, 18 h
Outline: as §2

[7] = tested on: Pseudomonas aeruginosa ATCC 3197; test: Synergistic studies, broth microdilution checkerboard; settings: levofloxacin combined with UP5, checkerboard, first no-growth well, triplicate
[8] = tested on: Staphylococcus epidermidis ATCC 700565; test: MIC and MBC, broth microdilution; settings: ATCC700565, 18 h
Outline: as §2

[9] = tested on: Klebsiella pneumoniae ATCC 2814; test: Synergistic studies, broth microdilution checkerboard; settings: levofloxacin combined with UP5, checkerboard, first no-growth well, triplicate
Outline: as §1

[10] = tested on: Enterococcus faecium ATCC 2316; test: as above; settings: levofloxacin combined with UP5, checkerboard, first no-growth well, triplicate
Outline: as §1

[11] = tested on: Staphylococcus epidermidis ATCC 700565; test: as above; settings: levofloxacin combined with UP5, checkerboard, first no-growth well, triplicate
Outline: as §1

MIC in combination, Levofloxacin [1]: 12.5 µM | MIC [2]: > 100 µM | MIC [3]: 25 µM (≈ 9.03 µg/mL) | MIC [4]: 50 µM (≈ 18.1 µg/mL) | MIC in combination, Levofloxacin [5]: 12.5 µM | MIC [6]: > 100 µM | MIC in combination, Levofloxacin [7]: 12.5 µM | MIC [8]: 25 µM (≈ 9.03 µg/mL) | MIC in combination, Levofloxacin [9]: 25 µM | MIC in combination, Levofloxacin [10]: 12.5 µM | MIC in combination, Levofloxacin [11]: 6.25 µM
SMILES: C[C@H]1COc2c(N3CCN(C)CC3)c(F)cc3c(=O)c(C(=O)O)cn1c23 [Levofloxacin, levofloxacin]
